This passage reports IC50, Ratio IC50 and Activity results from ChEMBL document CHEMBL1153093, “Synthesis and structure-activity relationships of cassiarin A as potential antimalarials with vasorelaxant activity” (Bioorg Med Chem, 2009).

In one test the test system is MCF7. The experiment in a line: Cytotoxicity against human MCF7 cells after 48 hrs by MTT assay. The class given is cell-based. The conditions noted are these: MCF7, 48 h. A digest of the protocol: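 MCF7 human breast adenocarcinoma cells seeded at 5 × 10³ cells/well and preincubated 24 h at 37 °C, 5% CO₂. Compounds were added at various concentrations for 48 h at 37 °C. MTT solution (5 mg/mL stock) was added for 2 h, and formazan was dissolved in 10% SDS–0.01 N HCl. OD was read at 550/700 nm in triplicate wells, and IC₅₀ was taken from % living cells vs control.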
(Formazan colour is commonly taken as a measure of viable cells.)

Test [1] is described as follows: Selectivity index, ratio of IC50 for human MCF7 to IC50 for chloroquine-sensitive Plasmodium falciparum 3D7.
For test [2], the system named is Aorta. The experiment in a line: Vasorelaxant activity in Wistar rat endothelium-intact thoracic aortic rings assessed as inhibition of phenylephrine-induced tissue contraction at 30 uM. In kind it is functional, tissue-based. A digest of the protocol: (§1)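 Thoracic aorta rings, 3 mm, in Krebs–Henseleit solution (95% O₂/5% CO₂, 37 °C), equilibrated 60 min at 1.0 g resting tension. Rings were contracted with 3 × 10⁻⁷ M phenylephrine. Endothelium was accepted if 10⁻⁵ M acetylcholine gave 80% relaxation. At the contraction plateau, samples were added at 1 × 10⁻⁶–3 × 10⁻⁵ M. Tension was recorded isometrically; data are mean ± SEM with ANOVA/Bonferroni.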

Another test concerns Plasmodium falciparum. The experiment in a line: Antimalarial activity against chloroquine-sensitive Plasmodium falciparum 3D7 by giemsa stain.
Test [3] is described as follows: Vasorelaxant activity in Wistar rat endothelium-intact thoracic aortic rings assessed as inhibition of phenylephrine-induced tissue contraction in presence of NO synthase-inhibitor L-NMMA. In kind it is functional. As to conditions: Thoracic aorta.
In test [4] the test system is Aorta. The experiment in a line: Vasorelaxant activity in Wistar rat endothelium-removed thoracic aortic rings assessed as inhibition of phenylephrine-induced tissue contraction. In kind it is functional, tissue-based. A digest of the protocol:
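Isolated thoracic aorta rings, 3 mm, in oxygenated Krebs–Henseleit solution at 37 °C, equilibrated 60 min under 1.0 g tension. Rings were precontracted with 3 × 10⁻⁷ M phenylephrine, and at the plateau samples were added at 1 × 10⁻⁶–3 × 10⁻⁵ M. Relaxation was recorded by force transducer; data are mean ± SEM.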

In test [5] the test system is Aorta. The experiment in a line: Vasorelaxant activity in Wistar rat endothelium-intact thoracic aortic rings assessed as inhibition of phenylephrine-induced tissue contraction. In kind it is functional, tissue-based. In a few lines:
as §1

Activity calls are given as the source filed them. The calls are words filed in the database; no cut-off is given here. Some results are limits rather than exact numbers.

A word on the IC50: it is the concentration needed to halve the response being measured. Higher therefore signals weaker potency. Take `Cc1cc2c3c(cc(C)n2C)cc(=O)cc3o1`: the IC50 was more than 100 µM with MCF7 and 23.3 µM with Plasmodium falciparum. The Ratio IC50 in test [1] was more than 4.2. Besides, the result in the test on Aorta [2] was inactive.
For the molecule `CCCCn1c(C)cc2cc(=O)cc3oc(C)cc1c23`, the figures for the half-maximal inhibitory concentration (IC50) in the test with MCF7 and in the test on Plasmodium falciparum were more than 100 µM and 4.2 µM, respectively. The Ratio IC50 in test [1] is more than 23. Moreover, the outcome in the test on Aorta [2] was inactive.
As for `CC1=Cc2nc(C)cc3cc(OS(=O)(=O)C(F)(F)F)cc(c23)O1`, the half-maximal inhibitory concentration (IC50) in the test with MCF7 was more than 100 µM; in the test with Plasmodium falciparum, 0.41 µM. In addition, the Ratio IC50 in test [1] is more than 244.
For the molecule `Cc1cc2c3c(cc(C)n2-c2ccccc2)cc(=O)cc3o1`, the results for the IC50 with MCF7 and in the test on Plasmodium falciparum were more than 100 µM and 0.09 µM, respectively. Also, the Ratio IC50 in test [1] is more than 1110. For the same molecule, the outcome in the test on Aorta [2] was inactive.
As to `CNC(=N)NCCC[C@H](N)C(=O)O`, the outcome in test [3] was inactive.
With `CC1=Cc2nc(C)cc3cccc(c23)O1` [7-DEHYDROXYCASSIARIN A], the 50% inhibitory concentration (IC50) in the test with MCF7 is more than 100 µM; in the test on Plasmodium falciparum, 5.4 µM. In test [1], the Ratio IC50 was more than 18.
For `CC(=O)Oc1cc2c3c(nc(C)cc3c1)C=C(C)O2` [ACETYLCASSIARIN A], in that order: more than 100 µM, 1.2 µM and more than 83.
For `CC1=Cc2nc(C)cc3cc(OC(=O)c4ccccc4)cc(c23)O1` [BENZOYLCASSIARIN A], in that order: more than 100 µM, 1.2 µM and more than 83.
Take `CCCC(=O)Oc1cc2c3c(nc(C)cc3c1)C=C(C)O2` [BUTYROYLCASSIARIN A]: the figures for the IC50 in the test with MCF7 and in the test with Plasmodium falciparum were more than 100 µM and 4.1 µM, respectively. For the same molecule, in test [1], the Ratio IC50 is more than 24. The outcome in the test with Aorta [2] was Active.
Turning to `CC1=Cc2nc(C)cc3cc(OCc4ccccc4)cc(c23)O1` [CASSIARIN A BENZYL ETHER], the IC50 in the test on MCF7 amounted to 72.2 µM; in the test with Plasmodium falciparum, 14.9 µM. Moreover, the Ratio IC50 in test [1] is 4.8.
`CCCCOc1cc2c3c(nc(C)cc3c1)C=C(C)O2` [CASSIARIN A BUTYL ETHER]: the IC50 stood at 76.7 µM in the test on MCF7 and 3 µM in the test with Plasmodium falciparum. In addition, the Ratio IC50 in test [1] is more than 26.
Turning to `COc1cc2c3c(nc(C)cc3c1)C=C(C)O2` [CASSIARIN A METHYL ETHER], the outcome with Aorta [4] was inactive. The values for the concentration for half-maximal inhibition (IC50) in the test with MCF7 and in the test with Plasmodium falciparum were 87.8 µM and 3.6 µM, respectively. In addition, the Ratio IC50 in test [1] was more than 24. In the test on Aorta [2], the result was Active. In addition, in the test with Aorta [5], the Activity result was “Dose-dependent effect”.
On to `CC1=Cc2nc(C)cc3cc(O)cc(c23)O1` [CASSIARIN A], for which the result in the test with Aorta [4] was inactive. Moreover, the IC50 in the test on MCF7 was more than 100 µM; with Plasmodium falciparum, 0.023 µM. In addition, the Ratio IC50 in test [1] was more than 4350. Moreover, the result in the test with Aorta [2] was Active. Also, in the test on Aorta [5], the Activity result was “Dose-dependent effect”.
Regarding `COC(=O)CCCn1c(C)cc2cc(=O)cc3oc(C)cc1c23` [CASSIARIN B], the 50% inhibitory concentration (IC50) is more than 100 µM in the test with MCF7 and 22 µM with Plasmodium falciparum. The Ratio IC50 in test [1] was more than 4.5. For the same molecule, the result in the test on Aorta [2] was inactive.
On to `CCN(CC)CCCC(C)Nc1ccnc2cc(Cl)ccc12` (configuration not stated) [CHLOROQUINE], for which the IC50 with MCF7 amounted to 36.1 µM.
